Bioassay records: PubChem, Columbia University Molecular Screening Center
INS promoter act – TRM-6 insulin promoter activation; TRM-6 cells, insulin promoter eGFP reporter, imaging; plate-scaled: unstimulated 0, stimulated control 100; AID 1296; activation, % at 2 µM; 130,000 tested, 0.81% active;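 active means activation at 2 µM above a set limit, confirmed on inspection of the cell images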;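 further: share of cells whose green reporter signal exceeds an intensity cutoff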
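material = TRM-6 human fetal islet cells, insulin promoter–eGFP reporter | input = 1,000 TRM-6 cells seeded per well | benchmarks = stimulated versus unstimulated wells as plate controls | measured by = automated fluorescence imaging of paraformaldehyde-fixed, Hoechst-counterstained cells, green channel | schedule = compound exposure 48 h, 37 °C | reagent = tamoxifen at 0.75 µM added at seeding for reporter induction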
An asterisk follows results filed as active. The entries come from a sample that favours hits as a whole.

Screening COc1ccccc1N1CCN(c2ccc(Cl)nn2)CC1 returned INS promoter act -7.
Cc1ccc(SC(C)C(=O)Nc2ccccc2C(=O)N2CCOCC2)cc1 (stereo not given) was read as INS promoter act 83*.
Cc1c2ccccc2nc2c(F)c(NCCO)c(F)c(F)c12 was read as INS promoter act 112.
Cc1cc2ncn(-c3ncnc4sc5c(c34)CCC(C)C5)c2cc1C (stereo not given) was read as INS promoter act 10.
`N=c1oc2c3c4c(cc2cc1C(=O)Nc1ccccc1)CCCN4CCC3` gave INS promoter act 900*.
For O=C(NCc1cccc(F)c1)c1noc2c1CCCC2 the results were INS promoter act 257*.
Screening CCSc1nnc(-c2ccc(S(=O)(=O)N3CCCC3)cc2)n1C returned INS promoter act 0.
For COc1ccc2c(c1)c(=O)c(C(=O)c1ccccc1)cn2Cc1ccc(C)cc1 the results were INS promoter act -7.
Cc1c(N(C(=O)c2cnccn2)C2(C(=O)NC3CCCC3)CCCCC2)c(=O)n(-c2ccccc2)n1C was read as INS promoter act 7.
Screening CCOc1nc(-c2ccc(C)cc2)ccc1-c1noc(COC)n1 returned INS promoter act 106.
CCCCNC(=O)C(C#N)c1nc2ccccc2nc1N1CCN(c2ccccc2F)CC1 (stereo not given) was read as INS promoter act 20.
Screening O=C(Oc1ccccc1)c1cccc(N2C(=O)CCC2=O)c1 returned INS promoter act 6.
`Cc1nn(-c2nc3ccccc3s2)c(N)c1-c1ccc(Cl)cc1` gave INS promoter act -80.
`CC(SC(=S)N1CCCC1)C(=O)O` (stereo not given) gave INS promoter act -7.
Screening O=C(NC1CCCCC1)n1c(=O)oc2ccccc21 returned INS promoter act -3.
For Cc1nn2c(-c3cccc(NC(=O)c4ccco4)c3)nnc2c2ccccc12 the results were INS promoter act 263.
For CCn1c(SCC(=O)N2CCCC(C)C2)nnc1-c1ccc(S(=O)(=O)N2CCN(C)CC2)cc1 (stereo not given) the results were INS promoter act 81*.
For Oc1ccccc1N=Nc1nc(-c2ccccc2)c(-c2ccccc2)[nH]1 the results were INS promoter act 1.
Cc1cc(C)cc(-n2nnnc2-c2cn(C)nc2C(F)(F)F)c1 was read as INS promoter act 132*.
For CCc1ccccc1N(CC(=O)NCc1ccco1)C(=O)c1snc(C(N)=O)c1N the results were INS promoter act 164*.
For O=C(CN1C(=O)S/C(=C/c2ccc(N3CCOCC3)cc2)C1=O)N1CCOCC1 the results were INS promoter act -6.
Screening N#Cc1c(-n2cccc2)cccc1-n1cccc1 returned INS promoter act 0.
`O=C(O)CCC(=O)N1N=C(c2ccccc2)CC1c1ccc2nccnc2c1` (stereo not given) gave INS promoter act 5.
Screening CCc1nnc(NC(=O)C2CCCN2C(=O)Nc2ccccc2OC)s1 (stereo not given) returned INS promoter act 7.
For O=C(CSc1nnc(-c2ccco2)n1-c1ccccc1)N1CCOCC1 the results were INS promoter act 3.
Screening CCc1nnc(NC(=O)/C=C/c2ccco2)s1 returned INS promoter act -6.
For O=C1CC(c2ccccc2)CC(O)=C1C=Nc1cccc(Cl)c1 (stereo not given) the results were INS promoter act -3.
Screening CN(CC(=O)Nc1ccccc1C(=O)N1CCCC1)S(=O)(=O)c1ccc(Br)cc1 returned INS promoter act 3.
`COc1ccc(/C=N/NC(=O)CCNc2n[nH]c(=O)[nH]c2=O)c(OC)c1` gave INS promoter act -3.
`Cc1ccc(C2C(C#N)=C(N)Oc3n[nH]c(-c4cccs4)c32)s1` (stereo not given) gave INS promoter act 9.
For Nn1c(Cc2ccccc2)n[nH]c1=S the results were INS promoter act 486*.
`COCC(C)NC(=O)NC1(C(F)(F)F)Oc2ccc(Cl)cc2O1` (stereo not given) gave INS promoter act -71.
Screening O=C(N/N=C/c1ccc[nH]1)c1ccncc1 returned INS promoter act 7.
CCS(=O)(=O)c1ccc(N=Nc2ccc(O)c3ncccc23)c(OC)c1 was read as INS promoter act 625*.
Screening COc1ccc(NC(=O)C2CCCCN2N)cc1OC (stereo not given) returned INS promoter act 295.
O=C(CSc1nc(-c2ccccc2)c(-c2ccccc2)[nH]1)NCc1ccco1 was read as INS promoter act 343.
For O=C(Nc1ccc(Cl)cc1)N1CC=CCC1 the results were INS promoter act -63.
`CCC(C)NS(=O)(=O)c1ccc(OCC(=O)NCc2ccc3c(c2)OCO3)cc1` (stereo not given) gave INS promoter act 0.
For COc1ccc(-c2noc(CCC(=O)N3CCC(C)CC3)n2)cc1 the results were INS promoter act 113.
Cc1cccc(Cc2nnc(CCC(=O)N(CC3CC3)CC3CCCO3)o2)c1 (stereo not given) was read as INS promoter act 0.
